Reference: ChEMBL document CHEMBL2169862, “Synthesis and biological evaluation of 1α,25-dihydroxyvitamin D₃ analogues with a long side chain at C12 and short C17 side chains” (J Med Chem, 2012)
Calls of active or inactive are those of the source. The rule behind the calls is not given here.

What was measured:
SW480-ADH [1] = assay: Effect on cellular PIP4K2B mRNA level in human SW480-ADH cells at 10 '-9 to 10 '-7 M after 48 hrs by RT-PCR analysis; type: functional, cell-based
Method in brief: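 SW480-ADH cells treated 48 h in medium with charcoal-treated FCS; vehicle controls. Quantitative RT-PCR: 95 °C 10 min, then 40 cycles of 95 °C 15 s and 60 °C 30 s. Expression normalized to RPLP0 by comparative C_T method. Measurements in triplicate.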

Vitamin D3 receptor [2] = biological target: T1, Vitamin D3 receptor (Homo sapiens, UniProt P11473); assay: Binding affinity to VDR assessed as inhibition of fluorescent ligand by fluorescence polarization competition assay
T1 sequence (P11473 whole entry): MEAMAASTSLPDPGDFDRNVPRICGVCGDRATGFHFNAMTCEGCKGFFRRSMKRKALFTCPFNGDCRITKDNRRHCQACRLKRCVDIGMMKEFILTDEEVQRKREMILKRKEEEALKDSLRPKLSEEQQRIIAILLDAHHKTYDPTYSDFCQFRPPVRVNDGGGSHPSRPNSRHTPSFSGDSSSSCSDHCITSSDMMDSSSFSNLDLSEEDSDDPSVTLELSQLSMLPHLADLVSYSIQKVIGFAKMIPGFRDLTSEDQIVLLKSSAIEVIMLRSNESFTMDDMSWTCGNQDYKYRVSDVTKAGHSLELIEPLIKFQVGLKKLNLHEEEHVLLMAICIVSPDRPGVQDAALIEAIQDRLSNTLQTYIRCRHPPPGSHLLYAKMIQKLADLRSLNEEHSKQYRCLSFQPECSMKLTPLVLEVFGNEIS

SW480-ADH [3] = assay: Induction of human SW480-ADH cell differentiation assessed as formation of compact epithelioid islands of highly adherent cells at 10 '-8 M after 48 hrs by phase-contrast microscopy; type: functional, cell-based
Method in brief: (§1)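 SW480-ADH colon cancer cells were treated for 48 h with compound or vehicle in medium with charcoal-treated FCS. Differentiation was scored as compact epithelioid islands of highly adherent cells. A representative experiment is shown.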

SW480-ADH [4] = assay: Induction of human SW480-ADH cell differentiation assessed as formation of compact epithelioid islands of highly adherent cells at 10 '-7 M after 48 hrs by phase-contrast microscopy; type: functional, cell-based; method in brief: as §1
Mus musculus [5] = assay: Increase in serum Calcium levels in CD-1 mouse at 0.3 ug/kg, ip administered every other day for 3 weeks measured on day 21; type: functional
Method in brief: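 Female CD-1 mice, 6–8 weeks, six per group. Dosed ip in sesame oil every other day for three weeks; vehicle controls. Serum calcium measured with a colorimetric calcium kit a day after the last dose (day 21). Shown as percentage of calcium increase over untreated mice, with the 1α,25-(OH)₂D₃ group set to 100%. SD reported.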

Vitamin D3 receptor [6] = biological target: T1, Vitamin D3 receptor; assay: Agonist activity at VDR in human MCF7 cells assessed as transcription of CYP24A1 gene after 24 hrs by luciferase reporter gene assay; type: functional, cell-based
Mus musculus [7] = assay: Toxicity in CD-1 mouse assessed as body weight loss at 0.3 ug/kg, ip administered every other day for 3 weeks measured on day 21; type: organism-based; conditions: in vivo, 0.0003 mg/kg, 504 h
Method in brief: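 Female CD-1 mice, 6–8 weeks, six per group. Dosed ip in sesame oil every other day for three weeks; vehicle controls. Body weight recorded every other day.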

MCF7 = assay: Antiproliferative activity against human MCF7 cells at 10 '-7 M after 48 hrs by MTT assay relative to untreated-control; type: functional, cell-based
Method in brief: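 MCF-7 cells seeded at 5 × 10⁴ per well, treated 24 h later for 48 h in medium with charcoal-treated FCS; vehicle controls. MTT (0.5 μg/μL) added for 1 h, medium removed, formazan dissolved in DMSO, absorbance read at 570 nm. Three individual experiments averaged; SD shown.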

C=C1/C(=C\C=C2/CC[C@@H](CCCCCCC(C)(C)O)[C@]3(C)[C@@H]([C@H](C)CCO)CC[C@@H]23)C[C@@H](O)C[C@@H]1O
Activity (SW480-ADH [1]): inactive | IC50 (Vitamin D3 receptor [2]): 27.3 nM | Activity (SW480-ADH [3]): inactive | Activity (SW480-ADH [4]): Active | Activity (Mus musculus [5]): 18% | EC50 (Vitamin D3 receptor [6]): 9.04 nM | Activity (Mus musculus [7]): Non-toxic | Activity (MCF7): Active

C=C1/C(=C\C=C2/CC[C@@H](CCCCCCC(C)(C)O)[C@]3(C)[C@@H]([C@H](C)CO)CC[C@@H]23)C[C@@H](O)C[C@@H]1O
Activity (SW480-ADH [1]): inactive | IC50 (Vitamin D3 receptor [2]): 20.9 nM | Activity (SW480-ADH [3]): inactive | Activity (SW480-ADH [4]): Active | Activity (Mus musculus [5]): 0% | EC50 (Vitamin D3 receptor [6]): 8.19 nM | Activity (Mus musculus [7]): Non-toxic | Activity (MCF7): Active

C=C1/C(=C\C=C2/CC[C@@H](CCCCCCC(C)(C)O)[C@]3(C)[C@@H]([C@H](C)CCCO)CC[C@@H]23)C[C@@H](O)C[C@@H]1O
Activity (SW480-ADH [1]): inactive | IC50 (Vitamin D3 receptor [2]): 15.7 nM | Activity (SW480-ADH [3]): inactive | Activity (SW480-ADH [4]): Active | Activity (Mus musculus [5]): 1% | EC50 (Vitamin D3 receptor [6]): 5.74 nM | Activity (Mus musculus [7]): Non-toxic | Activity (MCF7): Active

C=C1/C(=C\C=C2/CCC[C@]3(C)[C@@H]([C@H](C)CCCC(C)(C)O)CC[C@@H]23)C[C@@H](O)C[C@@H]1O [CALCITRIOL]
Activity (SW480-ADH [1]): inactive | Activity (SW480-ADH [3]): Active | Activity (SW480-ADH [4]): Active | Activity (Mus musculus [5]): 100% | Activity (Mus musculus [7]): Non-toxic | Activity (MCF7): Active
